These results are taken from ChEMBL document CHEMBL1151917, “Dysideamine, a new sesquiterpene aminoquinone, protects hippocampal neuronal cells against iodoacetic acid-induced cell death” (Bioorg Med Chem, 2009).

For data set [1], the system named is N2a. The data set can be described thus: Induction of neuronal differentiation in mouse Neuro2a cells assessed as increase in acetylcholinesterase activity at 10 uM after 48 hrs by colorimetrically. Type of data set: functional, cell-based. Summed up: (§1)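 After 48 h treatment of Neuro 2A cells, AChE production was measured per 5 × 10^4 cells. Read-out was the colorimetric rate of acetylthiocholine hydrolysis.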

Data set [2] is described as follows: Cytotoxicity against mouse Neuro2a cells at 10 uM. Type of data set: cell-based. The settings on record: n2a.
For data set [3], the system named is HT-22. Description: Neuroprotective activity against iodoacetic acid-induced cell death in mouse HT22 cells assessed as survival treated 2 hrs after iodoacetic acid challenge measured after 20 hrs by MTT colorimetric assay. Type of data set: functional, cell-based. An outline of the steps:
(§2)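 HT22 cells in DMEM/10% FBS, 5 × 10^3 cells/well, held 24 h at 37 °C under 5% CO2. Switched to DMEM/7.5% FBS with 20 µM iodoacetic acid for 2 h. Medium then replaced with fresh DMEM/10% FBS and compound added in EtOH. After a further 20 h, viability was read by MTT. Mean ± SEM, n = 3.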
In general terms: Tetrazolium assays rely on reduction of a dye to a coloured formazan, in cell work by metabolically active cells.

Data set [4] concerns HT-22. Description: Neuroprotective activity against iodoacetic acid-induced cell death in mouse HT22 cells assessed as survival at 10 uM treated 2 hrs after iodoacetic acid challenge measured after 20 hrs by MTT colorimetric assay. Particulars: read-out: Survival. Type of data set: functional. Summed up: as §2
For data set [5], the system named is N2a. Description: Induction of neurite out growth in mouse Neuro2a cells assessed as increase in percent of cells with outgrowth at 3 uM after 48 hrs by phase contrast microscopy. The class given is functional. An outline of the steps:
(§3)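 Neuro 2A cells in DMEM/10% FBS, seeded at 1 × 10^4 cells per well and grown 24 h. Medium renewed, then compound added in EtOH and cells held 48 h. Scored by phase contrast microscopy: neurite-bearing means processes longer than the cell body diameter. Percent of neurite-bearing cells counted from at least 300 cells in photomicrographs of representative-density areas.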

The test system of data set [6] is HT-22. The data set can be described thus: Neuroprotective activity against iodoacetic acid-induced intracellular ATP depletion in mouse HT22 cells assessed as recovery of ATP treated 2 hrs after iodoacetic acid challenge after 4 to 8 hrs. The class given is functional, cell-based. An outline of the steps: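 HT22 cells at 5 × 10^3 cells/well were exposed to […] for 2 h in DMEM/7.5% FBS. They were then moved to normal growth medium, with or without compound, for the indicated times. Intracellular ATP was read by CellTiter-Glo luminescence. Mean ± SEM, n = 3.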

The test system of data set [7] is N2a. The data set can be described thus: Induction of neuronal differentiation in mouse Neuro2a cells assessed as increase in acetylcholinesterase activity at 3 uM after 48 hrs by colorimetrically. Type of data set: functional, cell-based. An outline of the steps: as §1
The test system of data set [8] is HT-22. Description: Neuroprotective activity in mouse HT22 cells assessed as inhibition of iodoacetic acid-induced intracellular ROS production at 10 uM treated 2 hrs after iodoacetic acid challenge. The class given is functional, cell-based. Summed up:
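HT22 cells at 5 × 10^4 cells/well were cultured 24 h, then given 20 µM iodoacetic acid in DMEM/7.5% FBS for 2 h. Cells went to normal growth medium with compound (10 µM) in EtOH. At the indicated times they were washed and loaded with 10 µM DCFH-DA in serum-free medium for 20 min in the dark. After a second wash, fluorescence was read at ex 485/em 530 nm.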

In data set [9] the test system is N2a. The data set can be described thus: Induction of neurite out growth in mouse Neuro2a cells assessed as increase in percent of cells with outgrowth at 10 uM after 48 hrs by phase contrast microscopy. The class given is functional. Summed up: as §3

Active and inactive are the calls of the source. No cut-off for these calls is given here.

For the molecule `CC1=CCC[C@H]2[C@@H](C)[C@@](C)(CC3=C(O)C(=O)C=C(N)C3=O)CC[C@]12C` [DYSIDEAMINE], the outcome in the data set with N2a [1], in the data set on HT-22 [6], in the data set with N2a [7] and in the data set with HT-22 [8] was Active. For the same molecule, the Activity result is “Non-toxic” in [2], “Dose-dependent effect” with HT-22 [3], 40% in the data set on N2a [5] and 25% in the data set on N2a [9]. In the data set on HT-22 [4], the viability at 10 µM turned out to be 43%.

For `COC1=CC(=O)C(O)=C(C[C@@]2(C)CC[C@]3(C)C(C)=CCC[C@H]3[C@H]2C)C1=O` [BOLINAQUINONE], in the data set with HT-22 [4], the viability at 10 µM amounted to 57%.
